Reference: publication PMC6370590 (European journal of pharmaceutical sciences : official …, 2018)

Tests used:
[1] = target: T1, SUMO hTDP2^cat (Homo sapiens, UniProt O95551); assay: SUMO hTDP2^cat fluorescence-based biochemical assay
T1 sequence (O95551 110-362): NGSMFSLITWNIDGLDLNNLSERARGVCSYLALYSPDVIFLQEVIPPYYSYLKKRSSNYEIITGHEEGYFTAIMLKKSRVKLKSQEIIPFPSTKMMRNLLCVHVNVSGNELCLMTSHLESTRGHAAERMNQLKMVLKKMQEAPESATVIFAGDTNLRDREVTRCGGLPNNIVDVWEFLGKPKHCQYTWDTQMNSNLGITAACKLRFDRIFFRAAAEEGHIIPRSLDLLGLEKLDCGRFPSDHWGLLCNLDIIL

[2] = target: T2, 14M_zTDP2^cat (humanized zebrafish TDP2 catalytic domain) (Danio rerio, UniProt Q5XJA0, A139S/C239T/C322L/D120S/K240R/K309Q/K314L/L136N/P317T/R321K/S320C/T315G/V316I/V319A/Y318A); assay: 14M_zTDP2^cat fluorescence-based biochemical assay; details: for LE (ligand efficiency): LE = 1.4 x pIC50 / HAC; for LELP (ligand efficiency dependent lipophilicity): LELP = LE / cLogP as printed; for LLE (lipophilic ligand efficiency): LLE = pIC50 - cLogP; for TDP2 inhibition, SAR statement: compared with hit 11a
T2 sequence (Q5XJA0 120-369 D120S/L136N/A139S/C239T/K240R/K309Q/K314L/T315G/V316I/P317T/Y318A/V319A/S320C/R321K/C322L): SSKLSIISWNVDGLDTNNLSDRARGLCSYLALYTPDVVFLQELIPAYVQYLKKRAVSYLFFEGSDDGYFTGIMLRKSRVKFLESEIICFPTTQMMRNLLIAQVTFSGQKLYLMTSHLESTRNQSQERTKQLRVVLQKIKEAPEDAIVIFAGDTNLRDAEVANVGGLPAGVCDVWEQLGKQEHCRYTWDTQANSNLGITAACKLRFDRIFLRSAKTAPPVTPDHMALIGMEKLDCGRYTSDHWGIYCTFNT
Method in brief: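 Humanized zebrafish TDP2 catalytic domain (residues 120–369), 6.25 pM final, pre-incubated 10 min with test compound in pH 7.4 Tris buffer (10 mM MgCl₂, 80 mM KCl, 0.05% Tween-20, 1 mM DTT). Reaction started with 1 μM (final) FAM-phosphotyrosyl-GATCT-BHQ-1 substrate at 25 °C. Fluorescence ([…]) read kinetically over 60 min. % inhibition normalised to DMSO and no-enzyme controls. IC₅₀ fitted from 10–12 concentrations.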

COc1ccc2nc(NC(=N)N)nc(C)c2c1 [Compound 11a, 1-(6-Methoxy-4-methylquinazolin-2-yl) guanidine]
IC50 [1]: 113 ± 10 µM | LE (ligand efficiency) [2]: 0.32 | LELP (ligand efficiency dependent lipophilicity) [2]: 4.9 | LLE (lipophilic ligand efficiency) [2]: 2.3

CCOc1ccc2nc(NC(=N)N)nc(C)c2c1 [Compound 11b, 1-(6-Ethoxy-4-methylquinazolin-2-yl) guanidine]
TDP2 inhibition, SAR statement [2]: did not interfere significantly with the activity

Cc1nc(NC(=N)N)nc2ccc(Cl)cc12.Cl [Compound 11c, 1-(6-Chloro-4-methylquinazolin-2-yl) guanidine hydrochloride]
inhibitory activity ([2]; up to 200 µM, vs. 11a): abrogated completely the inhibitory activity

COc1ccc2nc(Nc3nc(C)c(C)c(=O)[nH]3)nc(C)c2c1 [Compound 12a, 2-((6-Methoxy-4-methylquinazolin-2-yl)amino)-5,6-dimethylpyrimidin-4(3H)-one]
fold increase in potency over the original HTS hit 11a ([1]; ratio of IC50 values): 6.4 fold

COc1ccc2nc(NC(=N)N)[nH]c(=O)c2c1 [Compound 15, 1-(6-Methoxy-4-oxo-3,4-dihydroquinazolin-2-yl)guanidine]
TDP2 inhibition, SAR statement [2]: no inhibition was observed

Cc1ccc(-c2nn3c(-c4ccco4)nnc3s2)cc1C [Compound 19a, 6-(3,4-Dimethylphenyl)-3-(furan-2-yl)-[1,2,4]triazolo[3,4-b][1,3,4] thiadiazole]
LE (ligand efficiency) [2]: 0.30 | LELP (ligand efficiency dependent lipophilicity) [2]: 14 | LLE (lipophilic ligand efficiency) [2]: 0.29

COc1ccccc1-c1nn2c(-c3ccco3)nnc2s1 [Compound 19b, 3-(Furan-2-yl)-6-(2-methoxyphenyl)-[1,2,4]triazolo[3,4-b][1,3,4]thiadiazole]
TDP2 inhibition ([2]; concentrations up to 100 µM): did not exhibit significant TDP2 inhibition
